Laboratory results taken from ChEMBL document CHEMBL5030506 (J Med Chem, 2021).
Active and inactive are the calls of the source. The rule behind the calls is not given here.

Columns and labels:
[1] = target: Histone-lysine N-methyltransferase EHMT2 (Homo sapiens) (UniProt Q96KQ7); experiment: Inhibition of G9a (unknown origin) at 1 to 10 uM; conditions: dose 1-10 µM
Procedure, shortened: (§1)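 Part of a 33-methyltransferase selectivity panel covering 8 PRMTs, 21 PKMTs, 3 DNMTs and 1 RNA methyltransferase. Each compound was tested at 1 μM and at 10 μM, with n = 3.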

[2] = target: Histone-lysine N-methyltransferase SETD7 (Homo sapiens) (UniProt Q8WTS6); experiment: Inhibition of SETD7 (unknown origin) at 1 to 10 uM; conditions: dose 1-10 µM; procedure, shortened: as §1
[3] = target: Protein arginine N-methyltransferase 7 (Homo sapiens) (UniProt Q9NVM4); experiment: Inhibition of PRMT7 (unknown origin) at 1 to 10 uM; conditions: dose 1-10 µM; procedure, shortened: as §1
[4] = target: Histone-lysine N-methyltransferase 2A (Homo sapiens) (UniProt Q03164); experiment: Inhibition of MLL1 (unknown origin) at 1 to 10 uM; conditions: dose 1-10 µM; procedure, shortened: as §1
[5] = target: RNA 5'-monophosphate methyltransferase (Homo sapiens) (UniProt Q7Z5W3); experiment: Inhibition of BCDIN3D (unknown origin) at 1 to 10 uM; conditions: dose 1-10 µM; procedure, shortened: as §1
[6] = target: Histone-lysine N-methyltransferase KMT5B (Homo sapiens) (UniProt Q4FZB7); experiment: Inhibition of SUV420H1 (unknown origin) at 1 to 10 uM; conditions: dose 1-10 µM; procedure, shortened: as §1
[7] = target: Histone-lysine N-methyltransferase, H3 lysine-36 specific (Homo sapiens) (UniProt Q96L73); experiment: Inhibition of NSD1 (unknown origin) at 1 to 10 uM; conditions: dose 1-10 µM; procedure, shortened: as §1
Histone-lysine N-methyltransferase, H3 lysine-36 specific (Homo sapiens), sequence (Q96L73 whole entry): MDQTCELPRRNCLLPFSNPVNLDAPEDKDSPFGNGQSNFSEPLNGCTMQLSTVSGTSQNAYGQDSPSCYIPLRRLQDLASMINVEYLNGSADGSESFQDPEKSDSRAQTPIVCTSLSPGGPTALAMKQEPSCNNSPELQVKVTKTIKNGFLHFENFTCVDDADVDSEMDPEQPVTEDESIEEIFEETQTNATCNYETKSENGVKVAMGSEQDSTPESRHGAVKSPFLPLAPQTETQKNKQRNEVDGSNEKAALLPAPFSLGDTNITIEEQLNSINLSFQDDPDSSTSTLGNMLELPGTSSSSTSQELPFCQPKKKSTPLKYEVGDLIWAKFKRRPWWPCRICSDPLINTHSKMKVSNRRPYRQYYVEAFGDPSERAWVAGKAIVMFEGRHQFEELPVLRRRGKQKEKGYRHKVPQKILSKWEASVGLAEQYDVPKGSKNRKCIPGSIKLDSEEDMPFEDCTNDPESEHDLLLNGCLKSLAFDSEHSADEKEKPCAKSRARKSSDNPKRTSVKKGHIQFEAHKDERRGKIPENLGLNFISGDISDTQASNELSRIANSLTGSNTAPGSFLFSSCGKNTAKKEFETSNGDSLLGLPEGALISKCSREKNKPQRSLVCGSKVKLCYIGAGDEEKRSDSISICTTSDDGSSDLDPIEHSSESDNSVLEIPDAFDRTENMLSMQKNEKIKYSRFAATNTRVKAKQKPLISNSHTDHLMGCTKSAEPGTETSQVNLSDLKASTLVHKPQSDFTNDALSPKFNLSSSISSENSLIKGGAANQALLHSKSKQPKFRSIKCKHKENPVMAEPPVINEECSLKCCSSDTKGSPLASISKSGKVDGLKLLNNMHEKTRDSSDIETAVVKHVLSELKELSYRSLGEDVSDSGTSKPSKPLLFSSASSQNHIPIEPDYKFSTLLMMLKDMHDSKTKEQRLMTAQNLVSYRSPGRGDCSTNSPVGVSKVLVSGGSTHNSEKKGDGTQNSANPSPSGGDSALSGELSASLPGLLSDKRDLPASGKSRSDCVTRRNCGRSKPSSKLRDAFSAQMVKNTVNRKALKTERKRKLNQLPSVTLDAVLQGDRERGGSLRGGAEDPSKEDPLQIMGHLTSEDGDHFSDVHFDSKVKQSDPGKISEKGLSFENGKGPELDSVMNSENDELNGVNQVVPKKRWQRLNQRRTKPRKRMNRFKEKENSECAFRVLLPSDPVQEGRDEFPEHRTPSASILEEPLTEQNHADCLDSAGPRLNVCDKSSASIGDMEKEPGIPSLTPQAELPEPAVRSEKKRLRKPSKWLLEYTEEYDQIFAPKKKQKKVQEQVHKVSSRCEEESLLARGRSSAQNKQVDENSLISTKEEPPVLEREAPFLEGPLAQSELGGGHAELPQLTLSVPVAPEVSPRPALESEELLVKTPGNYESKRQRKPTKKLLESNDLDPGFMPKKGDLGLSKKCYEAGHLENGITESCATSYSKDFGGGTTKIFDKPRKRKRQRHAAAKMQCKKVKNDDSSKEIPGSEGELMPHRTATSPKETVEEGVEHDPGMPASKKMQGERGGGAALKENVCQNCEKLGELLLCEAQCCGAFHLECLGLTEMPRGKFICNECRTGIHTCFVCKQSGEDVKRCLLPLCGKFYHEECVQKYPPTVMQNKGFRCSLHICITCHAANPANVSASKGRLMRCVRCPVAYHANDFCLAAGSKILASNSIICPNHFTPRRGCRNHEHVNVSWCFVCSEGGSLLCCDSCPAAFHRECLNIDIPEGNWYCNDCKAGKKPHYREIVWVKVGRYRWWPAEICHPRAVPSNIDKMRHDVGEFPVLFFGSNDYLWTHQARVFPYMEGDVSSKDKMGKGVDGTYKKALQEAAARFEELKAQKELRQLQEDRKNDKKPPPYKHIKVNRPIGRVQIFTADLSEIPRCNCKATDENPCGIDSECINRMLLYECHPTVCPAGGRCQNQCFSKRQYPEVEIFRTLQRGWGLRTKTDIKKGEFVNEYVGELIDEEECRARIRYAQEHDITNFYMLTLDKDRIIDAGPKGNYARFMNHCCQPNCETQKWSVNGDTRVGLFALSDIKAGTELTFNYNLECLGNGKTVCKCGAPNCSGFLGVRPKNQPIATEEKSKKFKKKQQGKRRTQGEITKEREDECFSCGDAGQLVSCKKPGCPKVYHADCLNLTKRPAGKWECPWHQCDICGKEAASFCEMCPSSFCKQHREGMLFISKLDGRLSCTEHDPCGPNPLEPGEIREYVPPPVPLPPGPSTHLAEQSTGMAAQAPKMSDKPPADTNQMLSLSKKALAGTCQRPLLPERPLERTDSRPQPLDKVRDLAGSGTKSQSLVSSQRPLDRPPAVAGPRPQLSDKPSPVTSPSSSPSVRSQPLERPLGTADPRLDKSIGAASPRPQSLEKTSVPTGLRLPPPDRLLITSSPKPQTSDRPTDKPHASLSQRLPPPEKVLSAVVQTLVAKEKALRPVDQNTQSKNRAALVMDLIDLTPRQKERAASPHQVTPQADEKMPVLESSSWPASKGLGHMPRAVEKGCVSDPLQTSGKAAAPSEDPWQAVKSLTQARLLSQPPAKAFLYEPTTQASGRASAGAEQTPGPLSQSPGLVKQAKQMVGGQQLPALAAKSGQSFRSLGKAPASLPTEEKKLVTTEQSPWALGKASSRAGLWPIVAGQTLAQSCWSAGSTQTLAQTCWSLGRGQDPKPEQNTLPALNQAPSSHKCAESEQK

HEK-293T [8] = experiment: Cytotoxicity against HEK293T cells at up to 10 uM measured after 3 days by CCK8 assay; assay type: cell-based; conditions: human, 72 h, time 3 day
Procedure, shortened: (§2)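 Cells (1 × 10^4 per well) were seeded and, after 24 h, exposed for 3 days to serially diluted compound starting at 10 μM. CCK-8 (WST-8) reagent was then added for 4 h at 37 °C, and absorbance was read at 450 nm. Values are the average ± SD of three replicate experiments.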

[9] = target: Protein arginine N-methyltransferase 1 (Homo sapiens) (UniProt Q99873); experiment: Inhibition of PRMT1 (unknown origin) at 1 to 10 uM; conditions: dose 1-10 µM; procedure, shortened: as §1
[10] = target: Histone-lysine N-methyltransferase SMYD3 (Homo sapiens) (UniProt Q9H7B4); experiment: Inhibition of SMYD3 (unknown origin) at 1 to 10 uM; conditions: dose 1-10 µM; procedure, shortened: as §1
MCF7 = experiment: Cytotoxicity against MCF7 cells at up to 10 uM measured after 3 days by CCK8 assay; assay type: cell-based; conditions: human, mcf7, 72 h, time 3 day; procedure, shortened: as §2
[11] = target: Histone-arginine methyltransferase CARM1 (Homo sapiens) (UniProt Q86X55); experiment: Inhibition of PRMT4 (unknown origin) at 1 to 10 uM; conditions: dose 1-10 µM; procedure, shortened: as §1
[12] = target: Histone-lysine N-methyltransferase NSD3 (Homo sapiens) (UniProt Q9BZ95); experiment: Inhibition of NSD3 (unknown origin) at 1 to 10 uM; conditions: dose 1-10 µM; procedure, shortened: as §1
Histone-lysine N-methyltransferase NSD3 (Homo sapiens), sequence (Q9BZ95 whole entry): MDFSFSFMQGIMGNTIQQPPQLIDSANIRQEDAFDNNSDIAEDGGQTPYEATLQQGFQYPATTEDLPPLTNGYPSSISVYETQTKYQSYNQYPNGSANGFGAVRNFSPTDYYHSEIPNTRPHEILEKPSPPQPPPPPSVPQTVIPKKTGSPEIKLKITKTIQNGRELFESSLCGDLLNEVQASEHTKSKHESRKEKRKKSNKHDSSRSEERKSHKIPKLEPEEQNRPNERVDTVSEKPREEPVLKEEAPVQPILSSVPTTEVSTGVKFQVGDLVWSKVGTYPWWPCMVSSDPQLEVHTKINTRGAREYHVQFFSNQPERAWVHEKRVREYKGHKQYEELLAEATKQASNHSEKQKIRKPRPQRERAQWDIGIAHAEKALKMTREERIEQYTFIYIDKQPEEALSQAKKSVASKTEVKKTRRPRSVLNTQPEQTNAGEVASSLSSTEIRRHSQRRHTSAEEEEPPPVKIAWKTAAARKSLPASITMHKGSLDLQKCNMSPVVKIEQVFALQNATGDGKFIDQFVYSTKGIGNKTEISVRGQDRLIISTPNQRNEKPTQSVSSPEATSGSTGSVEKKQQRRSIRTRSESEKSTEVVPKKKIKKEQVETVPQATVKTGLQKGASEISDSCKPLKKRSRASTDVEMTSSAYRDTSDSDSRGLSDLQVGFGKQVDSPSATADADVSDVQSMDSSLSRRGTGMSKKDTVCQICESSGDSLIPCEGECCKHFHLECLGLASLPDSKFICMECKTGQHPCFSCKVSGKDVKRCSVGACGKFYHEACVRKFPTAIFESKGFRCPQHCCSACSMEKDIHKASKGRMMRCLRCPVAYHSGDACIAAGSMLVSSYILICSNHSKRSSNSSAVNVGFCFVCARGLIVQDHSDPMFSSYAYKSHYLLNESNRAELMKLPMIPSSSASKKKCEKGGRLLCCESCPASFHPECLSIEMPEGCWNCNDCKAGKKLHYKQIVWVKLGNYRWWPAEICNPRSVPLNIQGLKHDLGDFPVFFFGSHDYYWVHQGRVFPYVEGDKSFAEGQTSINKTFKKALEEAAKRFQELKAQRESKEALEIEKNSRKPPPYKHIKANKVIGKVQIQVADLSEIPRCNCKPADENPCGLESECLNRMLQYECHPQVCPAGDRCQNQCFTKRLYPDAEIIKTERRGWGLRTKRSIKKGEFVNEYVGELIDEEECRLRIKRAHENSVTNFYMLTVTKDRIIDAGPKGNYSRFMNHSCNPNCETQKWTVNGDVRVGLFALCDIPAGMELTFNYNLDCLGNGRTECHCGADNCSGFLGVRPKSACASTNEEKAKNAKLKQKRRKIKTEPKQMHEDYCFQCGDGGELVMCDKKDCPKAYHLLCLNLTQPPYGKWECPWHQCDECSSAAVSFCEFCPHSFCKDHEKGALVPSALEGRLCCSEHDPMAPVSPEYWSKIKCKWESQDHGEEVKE

[13] = target: DNA (cytosine-5)-methyltransferase 1 (Homo sapiens) (UniProt P26358); experiment: Inhibition of DNMT1 (unknown origin) at 1 to 10 uM; conditions: dose 1-10 µM; procedure, shortened: as §1
[14] = target: Histone-lysine N-methyltransferase SUV39H1 (Homo sapiens) (UniProt O43463); experiment: Inhibition of SUV39H1 (unknown origin) at 1 to 10 uM; conditions: dose 1-10 µM; procedure, shortened: as §1
[15] = target: Histone-lysine N-methyltransferase NSD2 (Homo sapiens) (UniProt O96028); experiment: Inhibition of NSD2 (unknown origin) at 1 to 10 uM; conditions: dose 1-10 µM; procedure, shortened: as §1
[16] = target: Protein arginine N-methyltransferase 9 (Homo sapiens) (UniProt Q6P2P2); experiment: Inhibition of PRMT9 (unknown origin) at 1 to 10 uM; conditions: dose 1-10 µM
Protein arginine N-methyltransferase 9 (Homo sapiens), sequence (Q6P2P2 whole entry, looked up): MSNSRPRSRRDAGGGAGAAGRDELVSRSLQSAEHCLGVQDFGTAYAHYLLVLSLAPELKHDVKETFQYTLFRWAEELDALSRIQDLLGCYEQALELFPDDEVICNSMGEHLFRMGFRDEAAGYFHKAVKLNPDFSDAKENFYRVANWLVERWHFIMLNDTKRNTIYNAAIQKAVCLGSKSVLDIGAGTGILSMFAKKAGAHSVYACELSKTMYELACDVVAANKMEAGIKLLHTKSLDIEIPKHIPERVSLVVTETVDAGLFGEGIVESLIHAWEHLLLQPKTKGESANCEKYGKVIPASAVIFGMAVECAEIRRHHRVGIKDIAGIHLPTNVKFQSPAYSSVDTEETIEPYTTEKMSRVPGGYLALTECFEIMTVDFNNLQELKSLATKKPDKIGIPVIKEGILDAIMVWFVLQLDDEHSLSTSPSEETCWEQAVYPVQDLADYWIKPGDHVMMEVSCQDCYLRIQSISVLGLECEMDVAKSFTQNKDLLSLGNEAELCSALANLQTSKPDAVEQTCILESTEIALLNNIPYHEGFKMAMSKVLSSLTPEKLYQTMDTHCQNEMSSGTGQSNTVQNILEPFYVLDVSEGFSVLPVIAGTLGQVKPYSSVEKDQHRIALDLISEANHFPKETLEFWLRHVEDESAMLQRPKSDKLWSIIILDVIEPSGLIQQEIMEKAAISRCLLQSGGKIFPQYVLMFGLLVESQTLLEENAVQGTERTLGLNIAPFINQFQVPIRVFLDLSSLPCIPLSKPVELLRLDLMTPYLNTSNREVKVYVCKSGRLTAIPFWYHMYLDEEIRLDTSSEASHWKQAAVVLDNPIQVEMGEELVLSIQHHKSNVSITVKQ

[17] = target: N-lysine methyltransferase KMT5A (Homo sapiens) (UniProt Q9NQR1); experiment: Inhibition of SETD8 (unknown origin) at 1 to 10 uM; conditions: dose 1-10 µM; procedure, shortened: as §1
[18] = target: Protein arginine N-methyltransferase 3 (Homo sapiens) (UniProt O60678); experiment: Inhibition of PRMT3 (unknown origin) at 1 to 10 uM; conditions: dose 1-10 µM; procedure, shortened: as §1
PNT2 = experiment: Cytotoxicity against PNT2 cells at up to 10 uM measured after 3 days by CCK8 assay; assay type: cell-based; conditions: human, pnt2, 72 h, time 3 day; procedure, shortened: as §2
[19] = target: DNA (cytosine-5)-methyltransferase 3A (Homo sapiens) (UniProt Q9Y6K1); experiment: Inhibition of DNMT3A (unknown origin) at 1 to 10 uM; conditions: dose 1-10 µM; procedure, shortened: as §1
[20] = target: Histone-lysine N-methyltransferase SETDB1 (Homo sapiens) (UniProt Q15047); experiment: Inhibition of SETDB1 (unknown origin) at 1 to 10 uM; conditions: dose 1-10 µM; procedure, shortened: as §1
[21] = target: Histone-lysine N-methyltransferase, H3 lysine-79 specific (Homo sapiens) (UniProt Q8TEK3); experiment: Inhibition of DOT1L (unknown origin) at 1 to 10 uM; conditions: dose 1-10 µM; procedure, shortened: as §1
[22] = target: Protein arginine N-methyltransferase 5 (Homo sapiens) (UniProt O14744); experiment: Inhibition of PRMT5 (unknown origin) at 1 to 10 uM; conditions: dose 1-10 µM; procedure, shortened: as §1
[23] = target: Histone-lysine N-methyltransferase EHMT1 (Homo sapiens) (UniProt Q9H9B1); experiment: Inhibition of GLP (unknown origin) at 1 to 10 uM; conditions: dose 1-10 µM; procedure, shortened: as §1
[24] = target: Histone-lysine N-methyltransferase ASH1L (Homo sapiens) (UniProt Q9NR48); experiment: Inhibition of ASH1L (unknown origin) at 1 to 10 uM; conditions: dose 1-10 µM; procedure, shortened: as §1
HEK293T [25] = experiment: Inhibition of FLAG-tagged PRMT6 V86K/D88A mutant (unknown origin) expressed in HEK293T assessed as reduction in H3R2me2a level measured after 20 hrs by SDS gel electrophoresis relative to control; assay type: cell-based; conditions: Homo sapiens
Procedure, shortened: (§3)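 HEK293T cells were grown in DMEM with 10% FBS and penicillin/streptomycin. The next day they were transfected with FLAG-PRMT6 or the V86K/D88A mutant (1 μg DNA per well). After 4 h, medium was replaced with titrated compound for 20 h. Cells were lysed in benzonase-containing buffer, SDS was added to 1%, and lysates were western blotted for H3R2me2a or H4R3me2a, total H3/H4 and FLAG, with infrared detection at 800/700 nm.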

[26] = target: DNA (cytosine-5)-methyltransferase 3B (Homo sapiens) (UniProt Q9UBC3); experiment: Inhibition of DNMT3B (unknown origin) at 1 to 10 uM; conditions: dose 1-10 µM; procedure, shortened: as §1
[27] = target: Histone-lysine N-methyltransferase SETD2 (Homo sapiens) (UniProt Q9BYW2); experiment: Inhibition of SETD2 (unknown origin) at 1 to 10 uM; conditions: dose 1-10 µM; procedure, shortened: as §1
HEK293T [28] = experiment: Inhibition of FLAG-tagged PRMT6 V86K/D88A mutant (unknown origin) expressed in HEK293T assessed as reduction in H4R3me2a level measured after 20 hrs by SDS gel electrophoresis relative to control; assay type: cell-based; conditions: Homo sapiens; procedure, shortened: as §3
[29] = target: Histone-lysine N-methyltransferase PRDM9 (Homo sapiens) (UniProt Q9NQV7); experiment: Inhibition of PRDM9 (unknown origin) at 1 to 10 uM; conditions: dose 1-10 µM; procedure, shortened: as §1
[30] = target: Histone-lysine N-methyltransferase SUV39H2 (Homo sapiens) (UniProt Q9H5I1); experiment: Inhibition of SUV39H2 (unknown origin) at 1 to 10 uM; conditions: dose 1-10 µM; procedure, shortened: as §1
[31] = target: N-lysine methyltransferase SMYD2 (Homo sapiens) (UniProt Q9NRG4); experiment: Inhibition of SMYD2 (unknown origin) at 1 to 10 uM; conditions: dose 1-10 µM; procedure, shortened: as §1
[32] = target: Histone-lysine N-methyltransferase EZH2 (Homo sapiens) (UniProt Q15910); experiment: Inhibition of PRC2 (unknown origin) at 1 to 10 uM; conditions: dose 1-10 µM; procedure, shortened: as §1
[33] = target: Protein arginine N-methyltransferase 8 (Homo sapiens) (UniProt Q9NR22); experiment: Inhibition of PRMT8 (unknown origin) at 1 to 10 uM; conditions: dose 1-10 µM; procedure, shortened: as §1
[34] = target: Histone-lysine N-methyltransferase KMT5C (Homo sapiens) (UniProt Q86Y97); experiment: Inhibition of SUV420H2 (unknown origin) at 1 to 10 uM; conditions: dose 1-10 µM; procedure, shortened: as §1
[35] = target: Histone-lysine N-methyltransferase 2C (Homo sapiens) (UniProt Q8NEZ4); experiment: Inhibition of MLL3 (unknown origin) at 1 to 10 uM; conditions: dose 1-10 µM; procedure, shortened: as §1
HEK-293T [36] = experiment: Cytotoxicity against HEK293T cells at 30 uM measured after 20 hrs by Western blot analysis; conditions: human
[37] = target: Protein arginine N-methyltransferase 6 (Homo sapiens, UniProt Q96LA8); experiment: Inhibition of PRMT6 (unknown origin)
[38] = Inhibition of PRMT6 mutant 19 (unknown origin) using biotinylated H4(1 to 24) peptide as substrate preincubated for 20 mins in presence of [3H]SAM followed by substrate addition by scintillation proximity assay; design: species or system Homo sapiens
[39] = Inhibition of PRMT6 mutant 20 (unknown origin) using biotinylated H4(1 to 24) peptide as substrate preincubated for 20 mins in presence of [3H]SAM followed by substrate addition by scintillation proximity assay; design: species or system Homo sapiens
[40] = Inhibition of PRMT6 mutant 17 (unknown origin) using biotinylated H4(1 to 24) peptide as substrate preincubated for 20 mins in presence of [3H]SAM followed by substrate addition by scintillation proximity assay; design: species or system Homo sapiens

Compound | inhibition [1] | inhibition [2] | inhibition [3] | inhibition [4] | inhibition [5] | inhibition [6] | inhibition [7] | inhibition [9] | inhibition [10] | Activity (MCF7) | inhibition [11] | inhibition [12] | inhibition [13] | inhibition [14] | inhibition [15] | inhibition [16] | inhibition [17] | inhibition [18] | Activity (PNT2) | inhibition [19] | other results
Cc1cc(C)cc([C@@H]2c3cc(C)ccc3NC(=O)CN2C(=O)c2ccc(Br)s2)c1 | inactive | inactive | inactive | inactive | inactive | inactive | inactive | inactive | inactive | Non-Toxic | inactive | inactive | inactive | inactive | inactive | inactive | inactive | inactive | Non-Toxic | inactive | Activity (HEK-293T [8]): Non-Toxic; inhibition [20]: inactive; inhibition [21]: inactive; inhibition [22]: inactive; inhibition [23]: inactive; inhibition [24]: inactive; inhibition (HEK293T [25]): 100%; inhibition [26]: inactive; inhibition [27]: inactive; inhibition (HEK293T [28]): 100%; inhibition [29]: inactive; inhibition [30]: inactive; inhibition [31]: inactive; inhibition [32]: inactive; inhibition [33]: inactive; inhibition [34]: inactive; inhibition [35]: inactive
Cc1cc(C)cc([C@H]2c3cc(C)ccc3NC(=O)CN2C(=O)c2ccc(Br)s2)c1 | inactive | inactive | inactive | inactive | inactive | inactive | inactive | inactive | inactive | Non-Toxic | inactive | inactive | inactive | inactive | inactive | inactive | inactive | inactive | Non-Toxic | inactive | Activity (HEK-293T [36]): Toxic; inhibition [20]: inactive; inhibition [21]: inactive; inhibition [22]: inactive; inhibition [23]: inactive; inhibition [24]: inactive; inhibition [26]: inactive; inhibition [27]: inactive; inhibition [29]: inactive; inhibition [30]: inactive; inhibition [31]: inactive; inhibition [32]: inactive; inhibition [33]: inactive; inhibition [34]: inactive; inhibition [35]: inactive
CNCCN1CCC(OCc2ccccc2)CC1 |  |  |  |  |  |  |  |  |  |  |  |  |  |  |  |  |  |  |  |  | IC50 [37]: 0.034 µM
Cc1ccc2c(c1)[C@@H](c1ccc(F)cc1)N(C(=O)c1ccc(Br)o1)CC(=O)N2 |  |  |  |  |  |  |  |  |  |  |  |  |  |  |  |  |  |  |  |  | IC50 [38]: 17 µM; IC50 [39]: 41 µM; IC50 [40]: 46 µM
